Laboratory results as given in ChEMBL document CHEMBL1240473, “Synthesis and bioassay of aminosulfonyl-1,3,4-oxadiazoles and their interconversion to 1,3,4-thiadiazoles” (2010).
≈ marks a conversion by molar mass, not a printed value.

What was measured:
Assay type in all cases: functional
Bacillus subtilis [1] = experiment: Antimicrobial activity against Bacillus subtilis NCIM 2063 after 24 hrs by microdilution susceptibility method; conditions: NCIM 2063, 24 h
Summary of the method: (§1)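 Broth microdilution MIC with NCIM strains. Compounds and the references (chloramphenicol, antibacterial; ketoconazole, antifungal) were dissolved in DMSO at 800 and diluted two-fold from 400 down to 6.25. Wells were inoculated with the microbial suspension and incubated at 36 °C, 24 h for bacteria and 48 h for fungi. MIC was the lowest concentration with no visible growth.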

Klebsiella pneumoniae [2] = experiment: Antimicrobial activity against Klebsiella pneumoniae NCIM 2957 after 24 hrs by microdilution susceptibility method; conditions: NCIM 2957, 24 h; summary of the method: as §1
Proteus vulgaris [3] = experiment: Antimicrobial activity against Proteus vulgaris NCIM 2027 after 24 hrs by microdilution susceptibility method; conditions: NCIM 2027, 24 h
Fusarium solani [4] = experiment: Antimicrobial activity against Fusarium solani NCIM 1330 after 48 hrs by microdilution susceptibility method; conditions: NCIM 1330, 48 h; summary of the method: as §1
Curvularia lunata [5] = experiment: Antimicrobial activity against Curvularia lunata NCIM 716 after 48 hrs by microdilution susceptibility method; conditions: NCIM 716, 48 h; summary of the method: as §1
Aspergillus niger [6] = experiment: Antimicrobial activity against Aspergillus niger NCIM 596 after 48 hrs by microdilution susceptibility method; conditions: NCIM 596, 48 h; summary of the method: as §1
[7] = Antioxidant activity assessed as nitric oxide scavenging activity at 100 uM after 120 min by Griess assay
Summary of the method: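 Sodium nitroprusside (5 mM) in phosphate buffer pH 7.4 was incubated with test compound dissolved in dioxane/methanol at 25 °C for 120 min. A solvent-only control was run in parallel. Aliquots were mixed 1:1 with Griess reagent (1% sulfanilamide, 0.1% N-naphthylethylenediamine dihydrochloride, 2% o-phosphoric acid in water).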

[8] = system: Radical scavenging activity; experiment: Antioxidant activity assessed as DPPH free radical scavenging activity at 100 uM after 20 mins
Summary of the method: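 Compound solutions were added to DPPH in dioxane/ethanol and kept at ambient temperature for 20 min, then absorbance was read at 517 nm. Percent inhibition = (A_control − A_sample)/A_control × 100, […].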

Staphylococcus aureus [9] = experiment: Antimicrobial activity against Staphylococcus aureus NCIM 5021 at 100 ug/disk after 24 hrs by agar disc-diffusion method; conditions: NCIM 5021, 24 h, read-out: DIZ
Summary of the method: (§2)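 Agar disc diffusion with NCIM strains. Sterile 6 mm filter-paper discs were moistened with compound in DMSO at 100 or 200 per disc and placed on agar plates pre-inoculated with each organism. Plates were incubated at 37 °C. Growth-inhibition zone diameter was read at 24 h for bacteria and 48 h for fungi.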

Staphylococcus aureus [10] = experiment: Antimicrobial activity against Staphylococcus aureus NCIM 5021 at 200 ug/disk after 24 hrs by agar disc-diffusion method; conditions: NCIM 5021, 24 h, read-out: DIZ; summary of the method: as §2
Bacillus subtilis [11] = experiment: Antimicrobial activity against Bacillus subtilis NCIM 2063 at 100 ug/disk after 24 hrs by agar disc-diffusion method; conditions: NCIM 2063, 24 h, read-out: DIZ; summary of the method: as §2
Bacillus subtilis [12] = experiment: Antimicrobial activity against Bacillus subtilis NCIM 2063 at 200 ug/disk after 24 hrs by agar disc-diffusion method; conditions: NCIM 2063, 24 h, read-out: DIZ; summary of the method: as §2
Klebsiella pneumoniae [13] = experiment: Antimicrobial activity against Klebsiella pneumoniae NCIM 2957 at 100 ug/disk after 24 hrs by agar disc-diffusion method; conditions: NCIM 2957, 24 h, read-out: DIZ; summary of the method: as §2
Klebsiella pneumoniae [14] = experiment: Antimicrobial activity against Klebsiella pneumoniae NCIM 2957 at 200 ug/disk after 24 hrs by agar disc-diffusion method; conditions: NCIM 2957, 24 h, read-out: DIZ; summary of the method: as §2
Proteus vulgaris [15] = experiment: Antimicrobial activity against Proteus vulgaris NCIM 2027 at 100 ug/disk after 24 hrs by agar disc-diffusion method; conditions: NCIM 2027, 24 h, read-out: DIZ
Proteus vulgaris [16] = experiment: Antimicrobial activity against Proteus vulgaris NCIM 2027 at 200 ug/disk after 24 hrs by agar disc-diffusion method; conditions: NCIM 2027, 24 h, read-out: DIZ
Fusarium solani [17] = experiment: Antimicrobial activity against Fusarium solani NCIM 1330 at 100 ug/disk after 48 hrs by agar disc-diffusion method; conditions: NCIM 1330, 48 h, read-out: DIZ; summary of the method: as §2
Fusarium solani [18] = experiment: Antimicrobial activity against Fusarium solani NCIM 1330 at 200 ug/disk after 48 hrs by agar disc-diffusion method; conditions: NCIM 1330, 48 h, read-out: DIZ; summary of the method: as §2
Curvularia lunata [19] = experiment: Antimicrobial activity against Curvularia lunata NCIM 716 at 100 ug/disk after 48 hrs by agar disc-diffusion method; conditions: NCIM 716, 48 h, read-out: DIZ; summary of the method: as §2
Curvularia lunata [20] = experiment: Antimicrobial activity against Curvularia lunata NCIM 716 at 200 ug/disk after 48 hrs by agar disc-diffusion method; conditions: NCIM 716, 48 h, read-out: DIZ; summary of the method: as §2
Aspergillus niger [21] = experiment: Antimicrobial activity against Aspergillus niger NCIM 596 at 100 ug/disk after 48 hrs by agar disc-diffusion method; conditions: NCIM 596, 48 h, read-out: DIZ; summary of the method: as §2
Aspergillus niger [22] = experiment: Antimicrobial activity against Aspergillus niger NCIM 596 at 200 ug/disk after 48 hrs by agar disc-diffusion method; conditions: NCIM 596, 48 h, read-out: DIZ; summary of the method: as §2
Staphylococcus aureus [23] = experiment: Antimicrobial activity against Staphylococcus aureus NCIM 5021 after 24 hrs by microdilution susceptibility method; conditions: NCIM 5021, 24 h; summary of the method: as §1

Row | MIC (Bacillus subtilis [1]) | MIC (Klebsiella pneumoniae [2]) | MIC (Proteus vulgaris [3]) | MIC (Fusarium solani [4]) | MIC (Curvularia lunata [5]) | MIC (Aspergillus niger [6]) | SMILES | Activity [7] | Activity [8] | zone of inhibition at 100 µg/disc (Staphylococcus aureus [9]) | zone of inhibition at 200 µg/disc (Staphylococcus aureus [10]) | zone of inhibition at 100 µg/disc (Bacillus subtilis [11]) | zone of inhibition at 200 µg/disc (Bacillus subtilis [12]) | zone of inhibition at 100 µg/disc (Klebsiella pneumoniae [13]) | zone of inhibition at 200 µg/disc (Klebsiella pneumoniae [14]) | zone of inhibition at 100 µg/disc (Proteus vulgaris [15]) | zone of inhibition at 200 µg/disc (Proteus vulgaris [16]) | zone of inhibition at 100 µg/disc (Fusarium solani [17]) | zone of inhibition at 200 µg/disc (Fusarium solani [18]) | zone of inhibition at 100 µg/disc (Curvularia lunata [19]) | zone of inhibition at 200 µg/disc (Curvularia lunata [20]) | other results
1 | 100 µg/mL (≈ 250 µM) | 200 µg/mL (≈ 500 µM) | 200 µg/mL (≈ 500 µM) | 200 µg/mL (≈ 500 µM) | 100 µg/mL (≈ 250 µM) | 200 µg/mL (≈ 500 µM) | O=S(=O)(Cc1nnc(-c2ccc(Cl)cc2)s1)Nc1ccc(Cl)cc1 | 35.7% | 34.6% | 25 mm | 27 mm | 23 mm | 26 mm | 19 mm | 22 mm | 18 mm | 20 mm | 27 mm | 30 mm | 25 mm | 27 mm | zone of inhibition at 100 µg/disc (Aspergillus niger [21]): 20 mm; zone of inhibition at 200 µg/disc (Aspergillus niger [22]): 23 mm; MIC (Staphylococcus aureus [23]): 100 µg/mL (≈ 250 µM)
2 | 50 µg/mL (≈ 114 µM) | 100 µg/mL (≈ 229 µM) | 100 µg/mL (≈ 229 µM) | 50 µg/mL (≈ 114 µM) | 100 µg/mL (≈ 229 µM) | 100 µg/mL (≈ 229 µM) | Cc1ccc(NS(=O)(=O)Cc2nnc(CS(=O)(=O)c3ccc(C)cc3)s2)cc1 | 20.3% | 21.7% | 25 mm | 28 mm | 27 mm | 29 mm | 25 mm | 27 mm | 24 mm | 26 mm | 27 mm | 35 mm | 25 mm | 33 mm | zone of inhibition at 100 µg/disc (Aspergillus niger [21]): 22 mm; zone of inhibition at 200 µg/disc (Aspergillus niger [22]): 26 mm; MIC (Staphylococcus aureus [23]): 50 µg/mL (≈ 114 µM)
3 | 25 µg/mL (≈ 61 µM) | 50 µg/mL (≈ 122 µM) | 100 µg/mL (≈ 244 µM) | 100 µg/mL (≈ 244 µM) | 100 µg/mL (≈ 244 µM) | 50 µg/mL (≈ 122 µM) | O=S(=O)(Cc1nnc(CS(=O)(=O)c2ccccc2)s1)Nc1ccccc1 | 22.6% | 23.8% | 27 mm | 30 mm | 29 mm | 31 mm | 27 mm | 29 mm | 23 mm | 26 mm | 31 mm | 33 mm | 30 mm | 32 mm | zone of inhibition at 100 µg/disc (Aspergillus niger [21]): 29 mm; zone of inhibition at 200 µg/disc (Aspergillus niger [22]): 30 mm; MIC (Staphylococcus aureus [23]): 50 µg/mL (≈ 122 µM)
